Measurements: ChEMBL document CHEMBL4342526, “Exploration of the Structural Space in 4(3H)-Quinazolinone Antibacterials” (J Med Chem, 2020)
≈ marks a conversion by molar mass, not a printed value.

Legend:
[1] = system: Staphylococcus aureus; assay: Antibacterial activity against multi-drug resistant mecA-positive Staphylococcus aureus NRS119 measured after 16 to 20 hrs by microdilution method; format: functional
Summary of the method: (§1)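 CLSI broth microdilution; two-fold serial compound dilutions in triplicate in cation-adjusted Mueller–Hinton broth with 2% NaCl, inoculum 5 × 10^5 CFU/mL; 37 °C for 16–20 h; MIC = lowest concentration with no visible growth.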

[2] = system: Staphylococcus aureus; assay: Antibacterial activity against multi-drug resistant mec-positive Staphylococcus aureus USA300 measured after 16 to 20 hrs by microdilution method; format: functional; summary of the method: as §1
[3] = Selectivity index, ratio of IC50 for human HeLa cells to MIC for clindamycin/erythromycin/spectinomycin-resistant mec-positive Staphylococcus aureus NRS70; format: toxicity
Summary of the method: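 HeLa cytotoxicity by XTT assay in triplicate, IC50 by nonlinear regression; ratio IC50 over broth microdilution MIC against NRS70.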

[4] = system: Staphylococcus aureus; assay: Antibacterial activity against multi-drug resistant mecA-positive Staphylococcus aureus ATCC 27660 measured after 16 to 20 hrs by microdilution method; format: functional; summary of the method: as §1
[5] = system: Staphylococcus aureus; assay: Antibacterial activity against clindamycin/erythromycin/spectinomycin-resistant mec-positive Staphylococcus aureus NRS70 measured after 16 to 20 hrs by microdilution method; format: functional; summary of the method: as §1
[6] = system: Staphylococcus aureus; assay: Antibacterial activity against Staphylococcus aureus ATCC 29213 measured after 16 to 20 hrs in presence of bovine serum albumin by microdilution method; format: functional
Summary of the method: (§2)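 S. aureus ATCC29213 MIC was run by CLSI microdilution in cation-adjusted Mueller–Hinton broth plus 2% NaCl, with and without 0.5% bovine serum albumin. Compounds were two-fold serially diluted in triplicate, inoculum was 5 × 10^5 CFU/mL, and plates were incubated at 37 °C for 16–20 h. The endpoint was the lowest concentration with no visible growth.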

[7] = Protein binding in human plasma at 10 uM measured after 6 hrs UV-UPLC based rapid equilibrium dialysis method; format: ADME, cell-free
Summary of the method: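 Rapid equilibrium dialysis: human plasma was cleared by centrifugation and spiked from a 1 mM DMSO stock to a final 10 μM, against 0.1 M PBS pH 7.4. Dialysis ran 6 h at 37 °C with orbital shaking. Buffer (free) and plasma (total) aliquots were mixed with internal standard in acetonitrile and measured by UPLC-UV at 285 nm. B% = (Cp−Cf)/Cp×100.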

[8] = system: HeLa; assay: Cytotoxicity against human HeLa cells assessed as reduction in cell viability measured after 16 hrs by XTT assay; format: cell-based
Summary of the method: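 HeLa cells (ATCC CCL-2), run in triplicate. Viability was read by XTT, and IC50 was obtained by nonlinear regression.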

[9] = system: Staphylococcus aureus; assay: Antibacterial activity against Staphylococcus aureus ATCC 29213 measured after 16 to 20 hrs by microdilution method; format: functional
Summary of the method: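 CLSI broth microdilution: two-fold serial dilutions in triplicate in cation-adjusted Mueller–Hinton broth with 2% NaCl, inoculum 5 × 10^5 CFU/mL, incubated at 37 °C for 16–20 h. MIC is the lowest concentration preventing visible growth.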

[10] = system: Staphylococcus aureus; assay: Selectivity ratio of MIC for Staphylococcus aureus ATCC 29213 in presence of bovine serum albumin to MIC for Staphylococcus aureus ATCC 29213 in absence of bovine serum albumin; format: functional; summary of the method: as §2

| Structure (SMILES) | MIC [1] [µg/mL] | MIC [2] [µg/mL] | selectivity ratio [3] | MIC [4] [µg/mL] | MIC [5] [µg/mL] | MIC [6] [µg/mL] | PPB [7] [%] | IC50 [8] [µg/mL] | MIC [9] [µg/mL] | selectivity ratio [10] |
| --- | --- | --- | --- | --- | --- | --- | --- | --- | --- | --- |
| CS(=O)(=O)Nc1cccc(-n2c(NCc3ccc(C#N)cc3)nc3ccccc3c2=O)c1 | 0.25 (≈ 0.561 µM) | 0.25 (≈ 0.561 µM) | 248 | 0.125 (≈ 0.281 µM) | 0.25 (≈ 0.561 µM) | 1 | > 99.9 | 62 (≈ 139 µM) | 0.125 (≈ 0.281 µM) |  |
| O=C(O)c1cccc(-n2c(/C=C/c3ccc(I)cc3)nc3ccccc3c2=O)c1 | 2 (≈ 4.05 µM) | 0.25 (≈ 0.506 µM) | 200 | 0.5 (≈ 1.01 µM) | 0.5 (≈ 1.01 µM) | 16 | > 99.9 | 100 (≈ 202 µM) | 0.5 (≈ 1.01 µM) |  |
| N#Cc1ccc(/C=C/c2nc3ccccc3c(=O)n2-c2cccc(C(=O)O)c2)s1 | 4 (≈ 10 µM) | 4 (≈ 10 µM) | 28 | 4 (≈ 10 µM) | 4 (≈ 10 µM) | 32 | 99.2 | 110 (≈ 275 µM) | 4 (≈ 10 µM) |  |
| CC(=O)NS(=O)(=O)c1cccc(-n2c(/C=C/c3ccc(C#N)cc3)nc3ccccc3c2=O)c1 | 2 (≈ 4.25 µM) |  | 50 |  |  |  | 99.2 | 200 (≈ 425 µM) | 4 (≈ 8.5 µM) |  |
| N#Cc1ccc(/C=C/c2nc3ccccc3c(=O)n2-c2cc(C(=O)O)ccc2Cl)cc1 | 2 (≈ 4.67 µM) | 1 (≈ 2.34 µM) | > 64 | 2 (≈ 4.67 µM) | 2 (≈ 4.67 µM) | 16 | > 99.9 | > 128 | 2 (≈ 4.67 µM) |  |
| N#Cc1ccc(/C=C/c2nc3ccccc3c(=O)n2CCC(=O)O)cc1 |  |  |  |  |  |  |  |  | > 128 |  |
| O=C(O)c1cccc(-n2c(/C=C/c3cc(Cl)cs3)nc3ccccc3c2=O)c1 | 1 (≈ 2.45 µM) | 4 (≈ 9.78 µM) | 70 | 2 (≈ 4.89 µM) | 2 (≈ 4.89 µM) | 32 | > 99.9 | 140 (≈ 342 µM) | 4 (≈ 9.78 µM) |  |
| COc1ccc(C(=O)O)cc1-n1c(/C=C/c2ccc(C#N)cc2)nc2ccccc2c1=O |  |  |  |  |  |  |  |  | > 128 |  |
| O=C(O)c1cccc(-n2c(/C=C/c3cc[nH]c(=O)c3)nc3ccccc3c2=O)c1 |  |  |  |  |  |  |  |  | > 128 |  |
| N#Cc1ccc(/C=C/c2nc3ccccc3c(=O)n2-c2cccc(CNC(=O)C(F)(F)F)c2)cc1 |  | 4 (≈ 8.43 µM) | 2 | 64 (≈ 135 µM) | 64 (≈ 135 µM) | 8 | > 99.9 | 150 (≈ 316 µM) | 0.5 (≈ 1.05 µM) |  |
| CNCCC(=O)Nc1cccc(-n2c(/C=C/c3ccc(C#N)cc3)nc3ccccc3c2=O)c1 |  |  |  |  |  |  |  |  | > 128 |  |
| N#Cc1ccc(/C=C/c2nc3ccccc3c(=O)n2-c2cc(O)cc(C(=O)O)c2)cc1 |  |  |  |  |  |  |  |  | > 128 |  |
| N#Cc1ccc(/C=C/c2nc3ccccc3c(=O)n2-c2cccc(C(=O)O)n2)cc1 |  |  |  |  |  |  |  |  | > 128 |  |
| Nc1cccc(-n2c(NCc3ccc(F)cc3)nc3ccccc3c2=O)c1 |  |  |  |  |  |  |  |  | 64 (≈ 178 µM) |  |
| COC(=O)c1cccc(-n2c(/C=C/c3ccc(C#N)cc3)nc3ccccc3c2=O)c1O |  |  |  |  |  |  |  |  | > 128 |  |
| CC(C(=O)O)n1c(/C=C/c2ccc(C#N)cc2)nc2ccccc2c1=O (centres undefined) |  |  |  |  |  |  |  |  | 128 (≈ 371 µM) |  |
| N#Cc1ccc(/C=C/c2nc3ccccc3c(=O)n2-c2cccc(NC(=O)NCc3cnc[nH]3)c2)cc1 |  |  |  |  |  |  |  |  | > 128 |  |
| N#Cc1ccc(/C=C/c2nc3ccccc3c(=O)n2-c2cccc(C(=O)O)c2F)cc1 |  |  |  |  |  |  |  |  | 8 (≈ 19.4 µM) |  |
| O=C(O)c1cccc(-n2c(/C=C/C3CC3)nc3ccccc3c2=O)c1 |  |  |  |  |  |  |  |  | > 128 |  |
| N#Cc1ccc(CNc2nc3ccccc3c(=O)n2-c2cccc(C(=O)O)c2)cc1 |  |  |  |  |  |  |  |  | > 128 |  |

| Structure (SMILES) | MIC [1] [µg/mL] | MIC [2] [µg/mL] | selectivity ratio [3] | MIC [4] [µg/mL] | MIC [5] [µg/mL] | MIC [6] [µg/mL] | PPB [7] [%] | IC50 [8] [µg/mL] | MIC [9] [µg/mL] | selectivity ratio [10] |
| --- | --- | --- | --- | --- | --- | --- | --- | --- | --- | --- |
| O=C(O)c1cccc(-n2c(/C=C/c3ccc(Br)s3)nc3ccccc3c2=O)c1 | 4 (≈ 8.82 µM) | 0.5 (≈ 1.1 µM) | 380 | 0.5 (≈ 1.1 µM) | 0.5 (≈ 1.1 µM) | 2 | > 99.9 | 190 (≈ 419 µM) | 0.25 (≈ 0.551 µM) |  |
| N#Cc1ccc(/C=C/c2nc3ccccc3c(=O)n2-c2cccc(NC(=O)C(F)(F)F)c2)cc1 | 1 (≈ 2.17 µM) | 0.06 (≈ 0.13 µM) | > 2130 | 0.06 (≈ 0.13 µM) | 0.06 (≈ 0.13 µM) | 32 | > 99.9 | > 128 | 2 (≈ 4.34 µM) |  |
| O=C(O)c1cccc(-n2c(/C=C/c3ccc(Cl)s3)nc3ccccc3c2=O)c1 |  | 1 (≈ 2.45 µM) | 360 | 0.5 (≈ 1.22 µM) | 0.5 (≈ 1.22 µM) | 4 | 99.3 | 180 (≈ 440 µM) | 0.5 (≈ 1.22 µM) |  |
| N#Cc1ccc(CNc2nc3ccccc3c(=O)n2-c2cccc(N)c2)cc1 |  |  |  |  |  |  |  |  | 8 (≈ 21.8 µM) |  |
| COC(=O)c1cccc(-n2c(NCc3ccc(C#N)cc3)nc3ccccc3c2=O)c1 |  |  |  |  |  |  |  |  | 16 (≈ 39 µM) |  |
| N#Cc1ccc(/C=C/c2nc3ccccc3c(=O)n2-c2cccnc2)cc1 |  |  |  |  |  |  |  |  | > 128 |  |
| O=C(O)c1cccc(-n2c(/C=C/c3ccnc(F)c3)nc3ccccc3c2=O)c1 |  |  |  |  |  |  |  |  | > 128 |  |
| CC(=O)NC[C@H]1CN(c2ccc(N3CCOCC3)c(F)c2)C(=O)O1 [LINEZOLID] |  |  |  |  |  |  |  |  | 1 (≈ 2.96 µM) |  |
| COC(=O)c1cccc(-n2c(/C=C/c3ccc(C#N)cc3)nc3ccccc3c2=O)n1 |  |  |  |  |  |  |  |  | > 128 |  |
| O=C(O)c1cccc(-n2c(/C=C/c3cccnc3F)nc3ccccc3c2=O)c1 |  |  |  |  |  |  |  |  | > 128 |  |
| C#Cc1ccc(/C=C/c2nc3ccccc3c(=O)n2-c2cccc(C(=O)O)c2)cc1 | 0.125 (≈ 0.319 µM) | 0.03 (≈ 0.0764 µM) | > 256 | 0.125 (≈ 0.319 µM) |  | 0.25 |  | > 128 | 0.03 (≈ 0.0764 µM) |  |
| N#Cc1ccc(CSc2nc3ccccc3c(=O)n2-c2cccc(C(=O)O)c2)cc1 |  |  | 39 |  |  | 8 | > 99.9 | 78 (≈ 189 µM) | 2 (≈ 4.84 µM) | <=4 |
| O=C(O)c1cccc(-n2c(/C=C/c3ccncc3)nc3ccccc3c2=O)c1 |  |  |  |  |  |  |  |  | 64 (≈ 173 µM) |  |
| O=C(O)c1cccc(-n2c(/C=C/c3cncs3)nc3ccccc3c2=O)c1 |  |  |  |  |  |  |  |  | > 128 |  |
| Cc1ccc(C(=O)O)cc1-n1c(/C=C/c2ccc(C#N)cc2)nc2ccccc2c1=O | 4 (≈ 9.82 µM) | 1 (≈ 2.45 µM) | 15 | 4 (≈ 9.82 µM) | 4 (≈ 9.82 µM) | 16 | > 99.9 | 60 (≈ 147 µM) | 2 (≈ 4.91 µM) |  |
| N#Cc1ccc(/C=C/c2nc3ccccc3c(=O)n2-c2ccc([N+](=O)[O-])cc2)cc1 |  |  |  |  |  |  |  |  | > 128 |  |
| N#Cc1ccc(CCc2nc3ccccc3c(=O)n2-c2cccc(C(=O)O)c2)cc1 |  |  |  |  |  |  |  |  | 8 (≈ 20.2 µM) |  |
| N#Cc1ccc(/C=C/c2nc3ccccc3c(=O)n2-c2ccc3[nH]c(=O)[nH]c3c2)cc1 |  |  |  |  |  |  |  |  | > 128 |  |
| O=C(O)c1cccc(-n2c(SCc3ccccc3)nc3ccccc3c2=O)c1 | 1 (≈ 2.57 µM) | 1 (≈ 2.57 µM) | > 128 |  | 0.5 (≈ 1.29 µM) | 4 | > 99.9 | > 64 | 0.25 (≈ 0.644 µM) |  |
